Measured values as given in ChEMBL document CHEMBL1126900, “Transformation of heterocyclic reversible monoamine oxidase-B inactivators into irreversible inactivators by N-methylation” (J Med Chem, 1993).

Biological target: T1, Amine oxidase [flavin-containing] B (Bos taurus, UniProt P56560)
T1 sequence (P56560 whole entry): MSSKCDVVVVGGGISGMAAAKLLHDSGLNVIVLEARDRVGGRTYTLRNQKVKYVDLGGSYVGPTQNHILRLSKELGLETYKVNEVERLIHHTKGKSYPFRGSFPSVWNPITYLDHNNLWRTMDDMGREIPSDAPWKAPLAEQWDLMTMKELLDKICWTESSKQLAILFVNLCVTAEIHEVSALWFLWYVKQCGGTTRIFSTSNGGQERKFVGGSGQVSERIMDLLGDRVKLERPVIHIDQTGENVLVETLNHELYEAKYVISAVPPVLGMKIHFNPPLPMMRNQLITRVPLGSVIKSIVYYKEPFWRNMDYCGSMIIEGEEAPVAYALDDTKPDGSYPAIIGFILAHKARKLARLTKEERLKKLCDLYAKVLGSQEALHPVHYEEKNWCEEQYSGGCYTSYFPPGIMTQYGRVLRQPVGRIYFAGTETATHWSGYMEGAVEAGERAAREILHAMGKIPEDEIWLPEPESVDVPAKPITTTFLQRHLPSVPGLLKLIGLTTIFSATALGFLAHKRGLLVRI
Experiment: Kinetic constant for inactivation of MAO B from replot of half-lives of inactivation
Conditions: for kinact: cattle
How it was run: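 Bovine liver MAO-B (specific activity 4–6 units/mg) preincubated at 25 °C with inactivator hydrochloride at various concentrations, or none (control), in 100 mM potassium phosphate pH 7.40 with 2.0 mM glutathione. Aliquots taken periodically and assayed with 0.50 mM cinnamylamine in 100 mM Tris pH 9.0, 25 °C. Activity corrected against control. KI and kinact obtained by Kitz–Wilson replot of inactivation half-lives.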

Row | SMILES | Ki [mM] | kinact [s⁻¹]
1 | NCC1CN(c2ccc(OCc3cccc(Cl)c3)cc2)C(=O)O1 (stereo unspecified) | 0.067 | 0.00233
2 | COc1ccc(N2CC(CN(C)C)CC2=O)cc1 (stereo unspecified) | 300 | 5.83e-05
3 | COc1ccc([C@H]2C[C@@H](CN(C)C)OC2=O)cc1 | 200 | 0.000283
4 | CNCC1CN(c2ccc(OC)cc2)C(=O)O1 (stereo unspecified) | 4.7 | 3.17e-05
5 | COc1ccc(N2CC(CN)OC2=O)cc1 (stereo unspecified) | – | 1.33e-05
6 | CNCC1CC(=O)N(c2ccc(OC)cc2)C1 (stereo unspecified) | 50 | 5.83e-05
7 | COc1ccc(N2CC(CN(C)C)OC2=O)cc1 (stereo unspecified) | 13.3 | 5e-05
8 | COc1ccc(N2CC(CN)CC2=O)cc1 (stereo unspecified) | 6.7 | 1.12e-05
9 | CNCC1CN(c2ccc(OCc3cccc(Cl)c3)cc2)C(=O)O1 (stereo unspecified) | 0.2 | 0.000417
10 | COc1ccc(C2CC(CN)OC2=O)cc1 (stereo unspecified) | 6.7 | 7.33e-05
11 | CN(C)CC1CN(c2ccc(OCc3cccc(Cl)c3)cc2)C(=O)O1 (stereo unspecified) | 0.5 | 0.00137
